For orientation: IC50 means the concentration at which inhibition is half-maximal.

Common to all, as to type: functional, organism-based
The test system of one assay is Aspergillus flavus. Briefly: Antifungal activity against Aspergillus flavus CGMCC 3.0951 after 48 hrs by Alamar blue assay. The note with it: CGMCC 3.0951, 48 h. For orientation: The colour change of resazurin is a common sign of viable cells or microbes.
Another assay relates to Microdochium nivale. Briefly: Antifungal activity against Fusarium nivale CGMCC 3.4600 after 48 hrs by Alamar blue assay. To be noted: CGMCC 3.4600, 48 h. The method in brief:
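Plant-pathogen broth microdilution per NCCLS, in triplicate. F. nivale was grown on PDA, then in broth at 28 °C for 48 h, and suspended at 10^4 hyphae/mL in PDB. Serial dilutions were made from a 4 mg/mL DMSO stock. Alamar blue was the indicator and carbendazim the positive control. After incubation at 28 °C for 48 h, fluorescence was read at 544/590 nm, and IC50 was derived from the inhibition-concentration plot.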

A further assay has as its system Pyricularia oryzae. Briefly: Antifungal activity against Pyricularia oryzae CGMCC 3.3283 after 48 hrs by Alamar blue assay. To be noted: CGMCC 3.3283, 48 h. An outline of the steps:
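Broth microdilution per NCCLS recommendations, in triplicate. Strain grown on PDA, then in broth at 28 °C for 48 h. Final suspension 10^4 hyphae/mL in PDB. Samples from 4 mg/mL DMSO stock, serially diluted. Alamar blue added as indicator; incubated 28 °C for 48 h. Fluorescence read at Ex/Em 544/590 nm. Inhibition plotted against concentration to give IC50.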

`C[C@@H]1[C@H](O)[C@@H](C)/C=C/C=C/C=C/C=C/C=C/C=C/C=C/[C@H](O[C@@H]2O[C@H](C)[C@@H](O)[C@H](N)[C@@H]2O)C[C@@H]2O[C@](O)(C[C@@H](O)C[C@@H](O)[C@H](O)CC[C@@H](O)C[C@@H](O)CC(=O)O[C@H]1C)C[C@H](O)[C@H]2C(=O)O` [AMPHOTERICIN B]: the IC50 in the assay on Aspergillus flavus is 3.3 µM.
As to `COC(=O)Nc1nc2ccccc2[nH]1` [CARBENDAZIM], the values for the IC50 with Microdochium nivale and with Pyricularia oryzae were 2.6 µM and 5 µM, respectively.
In the case of `C[C@@H]1CC(=O)c2c(coc2-c2c(O)cccc2O)[C@@H]1O` [LEPTOSPHAERIN A], the IC50 in the assay with Aspergillus flavus, with Microdochium nivale and with Pyricularia oryzae was over 150 µM throughout.
As to `C[C@@H]1CC(=O)c2c(coc2-c2c(O)cccc2O)[C@H]1O` [LEPTOSPHAERIN B], the IC50 in the assay on Aspergillus flavus, in the assay with Microdochium nivale and with Pyricularia oryzae was over 150 µM in each case.
For the molecule `CC1=C[C@H](O)[C@@]2(Oc3cccc(O)c3C2=O)[C@H](C)C1=O` [LEPTOSPHAERIN C], the IC50 in the assay on Aspergillus flavus stood at 81.4 µM; with Microdochium nivale it was 144 µM; in the assay on Pyricularia oryzae it was 80.3 µM.
The corresponding values for `Cc1cc(O)c2c(c1O)COc1cccc(O)c1C2=O` [LEPTOSPHAERIN D] are over 150 µM, 12.5 µM and 18.1 µM.
The matching figures for `Cc1cc(CO)c2c(=O)c3c(O)cc(O)cc3oc2c1` [LEPTOSPHAERIN E]: over 150 µM, over 150 µM and over 150 µM.
As to `C[C@@H]1C[C@H](O)[C@H]2C(=O)c3c(O)cccc3O[C@]2(C)[C@H]1O` [LEPTOSPHAERIN F], the concentration for half-maximal inhibition (IC50) in the assay on Aspergillus flavus, in the assay on Microdochium nivale and in the assay with Pyricularia oryzae was over 150 µM in each case.
Regarding `C[C@@H]1CC(O)=C2C(=O)c3c(O)cccc3O[C@]2(C)[C@H]1O` [LEPTOSPHAERIN G], the IC50 in the assay with Aspergillus flavus is 14.8 µM; in the assay on Microdochium nivale it was over 150 µM; in the assay with Pyricularia oryzae, over 150 µM.

The record behind these values is ChEMBL document CHEMBL1157754, “Polyketides from the ascomycete fungus Leptosphaeria sp” (J Nat Prod, 2010).
